# TRPC6 inh = mouse TRPC6 channel inhibition; Q61143; HEK293-TRPC6, membrane potential dye, ACh-evoked depolarization; stronger effect = lower value; B-score at 10 µM; hit rate 1.1% among 310,000; AID 2553;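 active means B-score under library mean minus 3 SD, initial fluorescence not abnormally high, positive integrated signal ratio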;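 further: B-score derived from integrated fluorescence ratio over the kinetic read; more negative B-score means stronger inhibition of depolarization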
# TRPC4 potent = allosteric potentiators of mouse TRPC4 channel | Q9QUQ5 | HEK293 TRPC4beta/mu-opioid, DAMGO EC20, Fluo-4 Ca2+ flux; stronger effect = higher value | B-score at 10 µM | hit rate 0.42% among 310,000 | AID 2227;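 active means B-score of calcium response area above 5 SD of library B-scores, with initial fluorescence ratio within 5 SD of library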
# Target sequence (Q9QUQ5 whole entry, looked up): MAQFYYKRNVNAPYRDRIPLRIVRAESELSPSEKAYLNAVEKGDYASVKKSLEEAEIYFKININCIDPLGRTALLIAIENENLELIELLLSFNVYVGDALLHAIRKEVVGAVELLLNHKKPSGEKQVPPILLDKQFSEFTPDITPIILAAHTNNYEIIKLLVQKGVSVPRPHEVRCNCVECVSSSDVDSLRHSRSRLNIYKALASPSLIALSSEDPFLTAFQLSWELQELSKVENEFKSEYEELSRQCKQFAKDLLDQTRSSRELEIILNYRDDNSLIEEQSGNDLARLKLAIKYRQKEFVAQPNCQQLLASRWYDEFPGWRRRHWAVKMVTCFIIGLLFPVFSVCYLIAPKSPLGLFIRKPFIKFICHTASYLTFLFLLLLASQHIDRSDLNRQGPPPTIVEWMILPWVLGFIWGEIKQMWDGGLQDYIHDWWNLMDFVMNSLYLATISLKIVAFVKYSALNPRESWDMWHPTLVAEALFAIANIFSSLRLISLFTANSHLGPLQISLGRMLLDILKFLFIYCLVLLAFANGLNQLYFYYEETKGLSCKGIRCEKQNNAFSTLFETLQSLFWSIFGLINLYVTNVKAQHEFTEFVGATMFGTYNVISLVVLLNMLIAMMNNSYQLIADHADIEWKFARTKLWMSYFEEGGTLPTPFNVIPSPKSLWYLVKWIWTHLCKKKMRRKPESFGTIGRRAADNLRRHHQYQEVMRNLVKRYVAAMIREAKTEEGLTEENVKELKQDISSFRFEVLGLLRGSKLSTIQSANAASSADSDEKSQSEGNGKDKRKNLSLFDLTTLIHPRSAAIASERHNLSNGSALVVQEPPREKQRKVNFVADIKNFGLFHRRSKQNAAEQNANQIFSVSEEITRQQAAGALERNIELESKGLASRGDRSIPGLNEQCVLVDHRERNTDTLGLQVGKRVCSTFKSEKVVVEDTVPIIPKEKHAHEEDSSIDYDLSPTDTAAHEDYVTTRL
# TRPC6 act = mouse TRPC6 channel activation; Q61143; AID 2550; HEK293-TRPC6 membrane potential dye fluorescence; stronger effect = higher value; hit rate 0.13% among 310,000; B-score at 10 µM;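 active means B-score of the integrated fluorescence ratio above library mean plus 3 SD, and starting fluorescence ratio within library mean plus 5 SD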;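 further: higher score means more depolarization so channel activation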
# TRPC4 inh = inhibitors of mouse TRPC4 channel; B-score at 10 µM; HEK293 TRPC4beta/mu-opioid, DAMGO-evoked Fluo4 calcium flux; stronger effect = lower value; Q9QUQ5; hit rate 0.39% among 300,000;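 active means B-score over 3 SD under the library average, no early fluorescence shift, positive overall ratio signal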
#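 Material: HEK293 cells with stable TRPC4beta plus mu-opioid receptor expression / Probe or stimulus: DAMGO in two steps, submaximal then maximal / Compound: single concentration per test compound / Technique: kinetic Fluo4 fluorescence imaging of calcium influx / Read-out: per-well B score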
# TRPC4 act = opens the mouse TRPC4 cation channel. B-score at 10 µM. hit rate 0.49% among 310,000. HEK293 TRPC4beta/mu-opioid, Fluo4 calcium fluorescence; stronger effect = higher value;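 active means B-score above 5 SD of library B-scores, and initial fluorescence ratio not above library mean plus 5 SD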;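 further: positive B-score marks a calcium rise read as TRPC4 activation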
#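 Test system: HEK293 cells stably co-expressing mouse TRPC4beta and mu-opioid receptor | Schedule: Fluo4 dye loading 45 min at room temperature, 110 s recording | Measured by: Kinetic Fluo4 calcium fluorescence, 5 s baseline at 1 Hz | Evaluation: B score of integrated ratio | Controls: Buffer (low) and maximal DAMGO (high)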
# TRPC4 spec 2 = second check of whether TRPC6 inhibitors also affect mouse TRPC4; shares compounds with TRPC6 inh; AID 2776; HEK293 TRPC4/MOR, membrane potential dye fluorescence; channel activated by saturating DAMGO dose; hit rate 42% among 920; inhibition, % at 10 µM;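 active means compounds whose fluorescence signal differed from control wells by over 3 SD, either direction, in both duplicate plates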
# TRPC4 spec = selectivity of TRPC6 inhibitors: effect on mouse TRPC4; shares compounds with TRPC6 inh; HEK293 TRPC4/mu-opioid, membrane potential fluorescence; activity change, negative = inhibition, % at 10 µM; hit rate 61% among 920; AID 2777;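 active means rise or fall in signal beyond 3 SD of buffer-only wells in both replicate plates, either sign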;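 further: integrated kinetic ratio of fluorescence range over baseline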
# HEK293 MPD ctr 2-1 = parental HEK293 nonspecific activity of TRPC6 inhibitors, second screen; signal change vs control, % at 10 µM; shares compounds with TRPC6 inh; hit rate 31% among 920; parental HEK293 membrane potential dye fluorescence; maximal acetylcholine challenge after compound addition;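 active means membrane potential signal moving either way by over 3 SD of the maximum-effect control, in both duplicate plates, meaning non-specific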
# HEK293 MPD ctr-1 = counter-screen for TRPC6 inhibitors: effect in parental HEK293 cells | parental HEK293 membrane potential dye fluorescence | hit rate 60% among 920 | membrane potential signal change, % at 10 µM | shares compounds with TRPC6 inh;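 active means membrane potential signal shifting up or down by more than 3 SD of buffer-only wells, on both duplicate plates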
# HEK293 MPD ctr-2 = checks TRPC6 modulator effects in parental HEK293 cells; shares compounds with TRPC6 inh; membrane potential signal change, % at 10 µM; membrane potential dye fluorescence; hit rate 51% among 2,400; AID 488924;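 active means membrane potential signal moves up or down beyond 5 SD from buffer-only wells, on both duplicate plates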
# HEK293 MPD ctr 2-2 = parental HEK293 nonspecific activity of TRPC6 modulators, second screen | hit rate 14% among 2,400 | shares compounds with TRPC6 inh | membrane potential dye fluorescence; after compound, maximal acetylcholine stimulation | inhibition, % at 10 µM;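 active means membrane potential signal drops by more than 5 SD from the mean control signal, in both duplicate plates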
# TRPC4/MOR mod = tests whether TRPC6 modulators also affect mouse TRPC4; percent change from control (negative = decrease, positive = increase), % at 10 µM; HEK293 TRPC4/mu-opioid, membrane potential fluorescence; shares compounds with TRPC6 inh; hit rate 69% among 2,400;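 active means membrane potential signal moved up or down beyond 5 SD of buffer control wells, in both duplicate plates, actives on both sides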
# TRPC4/MOR inh 2 = second check of whether TRPC6 modulators also affect mouse TRPC4; shares compounds with TRPC6 inh; HEK293 TRPC4/mu-opioid, membrane potential dye fluorescence; stimulated with maximal-effect DAMGO; inhibition, % at 10 µM; hit rate 55% among 2,400; AID 488928;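 active means drop in membrane potential signal beyond 5 SD of the control wells in both duplicate plates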;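 further: TRPC4 counter screen for TRPC6 hits run under conditions tuned for TRPC6 not TRPC4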
# TRPC6 inh conf = mouse TRPC6 inhibitor confirmation; HEK293-TRPC6, membrane potential dye, ACh-evoked depolarization; shares compounds with TRPC6 inh; inhibition, % at 10 µM; hit rate 43% among 3,300;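 active means fluorescence ratio falls more than 5 SD below the full-stimulation control mean, in both duplicate runs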;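 further: integrated fluorescence ratio of peak minus minimum over baseline after agonist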
# TRPC6 act conf = mouse TRPC6 activator confirmation; shares compounds with TRPC6 inh; HEK293-TRPC6 membrane potential dye fluorescence, FDSS; activation, % at 10 µM; hit rate 11% among 2,800;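 active means ratio signal rise beyond 5 SD above unstimulated control wells' mean, seen in both duplicate runs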
# A number is an active result; . = inactive; / = no result given; + = active, no number. Only some compounds are listed: those with a hit (about 2.3% of all), similar ones and a draw of the others.
SMILES,TRPC6 inh,TRPC4 potent,TRPC6 act,TRPC4 inh,TRPC4 act,HEK293 MPD ctr-2,HEK293 MPD ctr 2-2,TRPC4/MOR mod,TRPC4/MOR inh 2,TRPC6 inh conf,TRPC6 act conf,others
CCOc1ccc2[nH]c(C)c(CN3CCN(CC)CC3)c(=O)c2c1,.,.,.,.,.,/,/,/,/,/,/,
CC(C)[N+](C)(C)CC#CC(O)(c1ccccc1)c1ccccc1,-9.2,.,.,.,.,/,/,/,/,85%,.,TRPC4 spec 2=.;TRPC4 spec=.;HEK293 MPD ctr 2-1=25%;HEK293 MPD ctr-1=.
O=C(c1cccs1)N1CCN(C23CC4CC(CC(C4)C2)C3)CC1,-6.3,.,.,.,.,114%,.,18%,.,44%,/,
Cc1cccc2sc(N(CCCN(C)C)C(=O)c3ccco3)nc12,-6.78,.,.,.,.,/,/,/,/,99.4%,.,TRPC4 spec 2=24.0%;TRPC4 spec=-19.4%;HEK293 MPD ctr 2-1=9.0%;HEK293 MPD ctr-1=.
Clc1ccc(C[n+]2cc(-c3ccccc3)n3c2CCCCC3)c(Cl)c1,-6,.,.,-6,53,160%,.,84%,92%,54%,/,
Cc1nnc(C)c2c(C)n(-c3ccc(Cl)c(N)c3)c(C)c12,.,.,.,.,.,/,/,/,/,/,/,
CCN1CCN(c2ccc(S(=O)(=O)N3CCCCC3)cc2NC(=O)/C=C/c2cccc(OC)c2OC)CC1,.,.,.,.,.,/,/,/,/,/,/,
COCc1ccc(C(=O)NC2CCSc3ccccc32)cc1 (stereo not drawn),.,.,.,.,.,/,/,/,/,/,/,
Cc1cc(Nc2ccc([N+](=O)[O-])cc2)c2ccccc2n1,.,.,.,.,.,/,/,/,/,/,/,
CCc1ccc(CN2CCCC(CNC(=O)c3cccc(OC)c3OC)C2)cc1 (stereo not drawn),.,.,.,.,.,/,/,/,/,/,/,
O=C(O)C[C@]1(C(=O)Nc2ccc(F)cc2)CC(/C=C/c2ccccc2)=NO1,.,.,.,.,.,/,/,/,/,/,/,
COc1ccc(-c2csc(N(CCCN(C)C)C(=O)c3ccc(C(C)(C)C)cc3)n2)cc1,.,.,.,.,.,/,/,/,/,/,/,
CC1(C)CC(=O)c2c(nc3ccccc3c2N)C1,.,.,.,.,.,/,/,/,/,/,/,
CN(C)CCCN(C(=O)c1ccc(Br)s1)c1nc2cc3c(cc2s1)OCCO3,-6.4,.,.,.,63,.,.,-14%,82%,60%,.,
CC1(C)CC(N=C2C([N+](=O)[O-])=CC=C3C2=NC2(CCCCC2)N3O)CC(C)(C)N1,-5.2,.,.,.,.,-130%,.,-26%,30%,.,.,
CCOC(=O)c1[nH]ncc1CN1CCCC(C(=O)c2ccc(SC)cc2)C1 (stereo not drawn),-5.7,.,.,.,.,.,.,11%,30%,.,/,
CSc1ccc(CN(C)CCc2ccccn2)cc1,.,.,.,.,.,/,/,/,/,/,/,
COc1cc2[nH]c(C(=O)N3CCC(Cc4ccccc4)CC3)cc2c(OC)c1OC,.,.,.,.,.,/,/,/,/,/,/,
CCn1c2ccc(F)cc2c2nnc(SCCN3CCCCC3)nc21,-5.8,.,.,.,.,-78%,.,36%,80%,.,.,
NC(=O)c1cccc(C(N)=O)n1,.,.,.,.,.,/,/,/,/,/,/,
CCOC(=O)c1c(C)n(C)c2ccc(OC)c(NC(=O)CN3CCN(Cc4ccccc4)CC3)c12,-5.7,.,.,.,.,.,.,8.5%,39%,.,.,
Cn1c(=Nc2ccc(N3CCOCC3)cc2)ccc2ccccc21,-6,.,.,.,.,-76%,.,-16%,.,41%,.,
CC(C)CNC(=O)c1ccccc1NC(=O)CN(c1ccccc1)S(=O)(=O)N(C)C,.,.,.,.,.,/,/,/,/,/,/,
CCC1CCCCN1S(=O)(=O)c1ccc(-n2cnnn2)c(C)c1 (stereo not drawn),.,.,.,.,.,/,/,/,/,/,/,
Cc1nc2c(cc1C#N)C(=O)c1ccccc1-2,-5,.,.,.,.,-114%,.,-22%,.,.,.,
SMILES,TRPC6 inh,TRPC4 potent,TRPC6 act,TRPC4 inh,TRPC4 act,HEK293 MPD ctr-2,HEK293 MPD ctr 2-2,TRPC4/MOR mod,TRPC4/MOR inh 2,TRPC6 inh conf,TRPC6 act conf,others
CCCn1cnc2cc(NCc3ccc(Br)cc3)ccc21,.,.,.,.,.,/,/,/,/,/,/,
Cc1ccc(N2C=Nc3ccc(C)c4nc(C)cc2c34)cc1,-10.1,.,.,.,.,-248.5%,64.5%,-52.5%,73.5%,60.5%,.,
Cc1cccc(C)c1N(CC(=O)NCc1ccc(F)cc1)C(=O)c1csnn1,.,.,.,.,.,/,/,/,/,/,/,
Cc1nn(C)cc1C(C(=O)NC1CCCCC1)N(C(=O)Cc1cccs1)c1ccc(F)cc1 (stereo not drawn),.,.,.,.,.,/,/,/,/,/,/,
Cc1nonc1NC(=O)CSc1ccccn1,-5.7,.,.,.,.,.,.,.,.,.,.,
COc1ccc(CCn2c(=N)c(C(=O)NC3CCCC3)cc3c(=O)n4cccc(C)c4nc32)cc1,-5.3,.,.,.,.,-121%,.,-38%,49%,36%,.,
CCN(CC)S(=O)(=O)c1ccc(NC(=O)COC(=O)c2ccc(NC(=O)CC#N)cc2)cc1,.,.,.,.,.,/,/,/,/,/,/,
COc1ccc(-n2nnnc2SCC(=O)Nc2cccc(O)c2)cc1,.,.,.,.,.,/,/,/,/,/,/,
S=c1[nH]nc(Cc2ccccc2)n1Cc1ccco1,-8.3,.,.,.,.,/,/,/,/,65%,.,TRPC4 spec 2=.;TRPC4 spec=.;HEK293 MPD ctr 2-1=14%;HEK293 MPD ctr-1=.
CCN(CC)CCNc1cc(C)c(C#N)c2nc3ccccc3n12,-11,.,.,.,.,-411%,96%,-66%,62%,71%,.,
